{
  "source": "ChEMBL document CHEMBL1125220",
  "about": "(J Med Chem, 1991)",
  "key": {"D(2) dopamine receptor [1]": {"molecular_target": "T1, D(2) dopamine receptor (Rattus norvegicus, UniProt P61169)", "T1 sequence (P61169 whole entry)": "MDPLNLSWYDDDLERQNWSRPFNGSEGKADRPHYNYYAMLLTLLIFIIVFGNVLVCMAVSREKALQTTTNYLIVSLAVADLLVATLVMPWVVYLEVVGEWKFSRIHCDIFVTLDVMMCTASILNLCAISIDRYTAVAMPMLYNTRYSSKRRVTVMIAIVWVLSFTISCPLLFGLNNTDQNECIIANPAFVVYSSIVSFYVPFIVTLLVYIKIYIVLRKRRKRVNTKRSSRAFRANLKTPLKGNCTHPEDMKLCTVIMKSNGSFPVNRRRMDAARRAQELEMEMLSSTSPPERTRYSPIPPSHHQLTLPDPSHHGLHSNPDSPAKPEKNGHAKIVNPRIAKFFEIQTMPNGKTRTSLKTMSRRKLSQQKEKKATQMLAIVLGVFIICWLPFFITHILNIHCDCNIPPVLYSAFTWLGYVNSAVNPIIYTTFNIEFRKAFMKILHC", "assay": "Compound was tested for its binding affinity towards dopamine receptor D2 by using [3H]domperidone as radioligand", "method_in_brief": "(§1)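 Rat striatal membranes from frozen tissue, washed and resuspended in 50 mM Tris-HCl with 120 mM NaCl, 5 mM KCl, 2 mM CaCl2, 1 mM MgCl2 (pH 7.4 at 37 °C). Competition binding used [3H]SCH-23390 for D1 and [3H]domperidone for D2. IC50 ± SEM from duplicate or triplicate determinations.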"}, "[2]": {"molecular_target": "Glutamate receptor ionotropic, NMDA 2C (Rattus norvegicus, UniProt Q00961)", "sequence (Q00961 whole entry)": "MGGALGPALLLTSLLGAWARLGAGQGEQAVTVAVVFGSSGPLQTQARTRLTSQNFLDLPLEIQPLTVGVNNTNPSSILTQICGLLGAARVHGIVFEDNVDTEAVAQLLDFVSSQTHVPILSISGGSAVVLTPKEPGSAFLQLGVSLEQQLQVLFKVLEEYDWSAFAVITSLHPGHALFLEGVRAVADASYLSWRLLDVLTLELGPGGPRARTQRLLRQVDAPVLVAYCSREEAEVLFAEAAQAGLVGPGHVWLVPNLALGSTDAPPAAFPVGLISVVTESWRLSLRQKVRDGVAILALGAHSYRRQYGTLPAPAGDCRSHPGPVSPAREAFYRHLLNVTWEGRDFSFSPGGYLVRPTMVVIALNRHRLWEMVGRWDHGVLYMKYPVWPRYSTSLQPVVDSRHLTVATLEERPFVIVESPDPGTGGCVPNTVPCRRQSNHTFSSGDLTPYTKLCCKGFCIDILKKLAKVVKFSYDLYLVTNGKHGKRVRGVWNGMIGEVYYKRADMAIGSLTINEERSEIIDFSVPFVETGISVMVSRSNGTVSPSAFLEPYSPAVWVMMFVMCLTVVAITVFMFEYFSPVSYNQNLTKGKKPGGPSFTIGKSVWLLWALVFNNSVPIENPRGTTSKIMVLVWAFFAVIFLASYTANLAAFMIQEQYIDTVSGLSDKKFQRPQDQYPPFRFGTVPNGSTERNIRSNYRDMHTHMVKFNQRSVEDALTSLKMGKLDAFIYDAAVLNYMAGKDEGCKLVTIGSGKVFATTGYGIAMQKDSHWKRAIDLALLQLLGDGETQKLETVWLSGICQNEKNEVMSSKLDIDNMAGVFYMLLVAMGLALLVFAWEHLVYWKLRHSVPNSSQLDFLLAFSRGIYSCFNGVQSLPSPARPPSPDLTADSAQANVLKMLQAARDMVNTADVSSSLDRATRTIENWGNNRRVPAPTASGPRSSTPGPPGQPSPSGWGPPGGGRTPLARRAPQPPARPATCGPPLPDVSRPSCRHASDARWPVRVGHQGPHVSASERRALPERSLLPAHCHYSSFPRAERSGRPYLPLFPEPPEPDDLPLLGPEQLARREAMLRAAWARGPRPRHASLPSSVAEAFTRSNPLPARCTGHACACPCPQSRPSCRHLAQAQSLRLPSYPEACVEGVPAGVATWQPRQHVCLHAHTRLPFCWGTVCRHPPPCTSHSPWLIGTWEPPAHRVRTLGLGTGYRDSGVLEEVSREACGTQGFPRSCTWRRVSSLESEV", "assay": "(§2) Compound was tested for its affinity towards PCP receptor in rat brain membrane [3H]MK-801 as radioligand", "assay_type": "cell membranes"}, "D(1A) dopamine receptor [3]": {"molecular_target": "T2, D(1A) dopamine receptor (Rattus norvegicus, UniProt P18901)", "T2 sequence (P18901 whole entry)": "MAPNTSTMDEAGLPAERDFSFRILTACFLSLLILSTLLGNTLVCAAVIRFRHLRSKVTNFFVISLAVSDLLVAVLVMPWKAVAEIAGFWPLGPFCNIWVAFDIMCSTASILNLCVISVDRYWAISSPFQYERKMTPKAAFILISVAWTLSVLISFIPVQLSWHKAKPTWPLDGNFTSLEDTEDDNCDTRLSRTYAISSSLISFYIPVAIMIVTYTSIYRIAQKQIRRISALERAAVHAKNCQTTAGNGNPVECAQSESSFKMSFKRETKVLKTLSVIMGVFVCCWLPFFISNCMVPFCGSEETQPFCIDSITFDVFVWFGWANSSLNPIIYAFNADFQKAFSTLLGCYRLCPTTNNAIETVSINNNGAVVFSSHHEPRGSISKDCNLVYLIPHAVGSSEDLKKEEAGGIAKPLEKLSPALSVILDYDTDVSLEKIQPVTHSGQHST", "assay": "Binding affinity towards Dopamine receptor D1 in rat membranes using [3H]SCH-23390 as radioligand", "assay_type": "cell membranes"}, "D(2) dopamine receptor [4]": {"molecular_target": "T1, D(2) dopamine receptor", "assay": "Compound was tested for its binding affinity towards Dopamine receptor D2 by using [3H]domperidone as radioligand"}, "Rattus norvegicus": {"organism": "Rattus norvegicus", "assay": "as §2"}, "D(1A) dopamine receptor [5]": {"molecular_target": "T2, D(1A) dopamine receptor", "assay": "Binding affinity determined in radioreceptor binding assay by using [3H]SCH-23390 radioligand against dopamine receptor D1", "method_in_brief": "as §1"}},
  "data": [
    {"smiles": "c1ccc(CCCCN2CCN(c3ccccc3)CC2)cc1", "values": [
      {"measurement": "IC50", "setting": "D(2) dopamine receptor [1]", "value": 45, "unit": "nM"},
      {"measurement": "IC50", "setting": "[2]", "value": "> 10000", "unit": "nM"},
      {"measurement": "IC50", "setting": "D(1A) dopamine receptor [3]", "value": 2820, "unit": "nM"}
    ]},
    {"smiles": "c1ccc(CCCN2CCC(c3ccccc3)CC2)cc1", "values": [
      {"measurement": "IC50", "setting": "[2]", "value": "> 10000", "unit": "nM"},
      {"measurement": "IC50", "setting": "D(1A) dopamine receptor [3]", "value": "> 10000", "unit": "nM"},
      {"measurement": "IC50", "setting": "D(2) dopamine receptor [4]", "value": 335, "unit": "nM"}
    ]},
    {"smiles": "c1ccc(CCCCN2CCC(c3ccccc3)CC2)cc1", "values": [
      {"measurement": "IC50", "setting": "D(1A) dopamine receptor [3]", "value": "> 10000", "unit": "nM"},
      {"measurement": "IC50", "setting": "D(2) dopamine receptor [4]", "value": 165, "unit": "nM"},
      {"measurement": "IC50", "setting": "Rattus norvegicus", "value": "> 10000", "unit": "nM"}
    ]},
    {"smiles": "c1ccc(N2CCN(CCCc3ccc4ccccc4c3)CC2)cc1", "values": [
      {"measurement": "IC50", "setting": "D(2) dopamine receptor [1]", "value": 160, "unit": "nM"},
      {"measurement": "IC50", "setting": "[2]", "value": "> 10000", "unit": "nM"}
    ]},
    {"smiles": "OC1(c2ccccc2)CCN(CCCc2ccccc2)CC1", "values": [
      {"measurement": "IC50", "setting": "D(1A) dopamine receptor [3]", "value": "> 10000", "unit": "nM"},
      {"measurement": "IC50", "setting": "D(2) dopamine receptor [4]", "value": 1250, "unit": "nM"},
      {"measurement": "IC50", "setting": "Rattus norvegicus", "value": "> 10000", "unit": "nM"}
    ]},
    {"smiles": "c1ccc(CCCCCN2CCC(c3ccccc3)CC2)cc1", "values": [
      {"measurement": "IC50", "setting": "D(2) dopamine receptor [1]", "value": 210, "unit": "nM"},
      {"measurement": "IC50", "setting": "[2]", "value": "> 10000", "unit": "nM"},
      {"measurement": "IC50", "setting": "D(1A) dopamine receptor [5]", "value": "> 10000", "unit": "nM"}
    ]}
  ]
}
